Activity calls are given as the source filed them. No cut-off for these calls is given here.
Assays:
Rattus norvegicus [1] = species: Rattus norvegicus; experiment: Effect on 5-HTP accumulation in limbic system of rat; Inactive; format: functional, organism-based
Rattus norvegicus [2] = species: Rattus norvegicus; experiment: Effect on 5-HTP accumulation in striatum of rat; Inactive; format: functional, organism-based
Rattus norvegicus [3] = species: Rattus norvegicus; experiment: Effect on dopamine accumulation in hemispheres of rat; Inactive; format: functional, organism-based
Rattus norvegicus [4] = species: Rattus norvegicus; experiment: Effect on dopamine accumulation in limbic system of rat.; format: functional
Rattus norvegicus [5] = species: Rattus norvegicus; experiment: Effect on dopamine accumulation in striatum of rat.; format: functional
Rattus norvegicus [6] = species: Rattus norvegicus; experiment: Effect on 5-HTP accumulation in hemispheres of rat; Inactive; format: functional, organism-based
Rattus norvegicus [7] = experiment: Brain Concentration at 25 (umol/kg, sc) with tropolone pretreatment in rat striatum; format: functional, organism-based
Summary of the method: (§1)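 Male Wistar rats dosed sc in the neck with compound in saline (1 mL/kg), with or without tropolone pretreatment. Killed by decapitation 45 min later; striatum, cerebellum and cortex dissected and frozen at -80 °C. Perchloric acid extracts purified over Sephadex G10 and the formic acid eluate analysed by reversed-phase HPLC with electrochemical detection. Mean ± SEM, n = 4.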

Rattus norvegicus [8] = experiment: Brain Concentration at 25 (umol/kg, sc) with tropolone pretreatment in rat cerebellum; format: functional, organism-based; summary of the method: as §1
Rattus norvegicus [9] = experiment: Brain Concentration at 25 (umol/kg, sc) with tropolone pretreatment in rat cortex; format: functional, organism-based; summary of the method: as §1
Rattus norvegicus [10] = experiment: Brain Concentration of 5,6-di-OH-DPAT after 25 (umol/kg) sc administration with tropolone pretreatment in rat cerebellum; format: functional, organism-based; summary of the method: as §1
Rattus norvegicus [11] = experiment: Brain Concentration at 25 (umol/kg, sc) without tropolone pretreatment in rat cerebellum; format: functional, organism-based; summary of the method: as §1
Rattus norvegicus [12] = experiment: Brain Concentration at 25 (umol/kg, sc) without tropolone pretreatment in rat cortex; format: functional, organism-based; summary of the method: as §1
Rattus norvegicus [13] = experiment: Brain Concentration at 25 (umol/kg, sc) without tropolone pretreatment in rat striatum; format: functional, organism-based; summary of the method: as §1
Rattus norvegicus [14] = experiment: Brain Concentration of 5,6-di-OH-DPAT after 25 (umol/kg) sc administration with tropolone pretreatment in rat cortex; format: functional, organism-based; summary of the method: as §1
Rattus norvegicus [15] = experiment: Brain Concentration of 5,6-di-OH-DPAT after 25 (umol/kg) sc administration without tropolone pretreatment in rat cerebellum; format: functional, organism-based; summary of the method: as §1
Rattus norvegicus [16] = experiment: Brain Concentration of 5,6-di-OH-DPAT after 25 (umol/kg) sc administration without tropolone pretreatment in rat cortex; format: functional, organism-based; summary of the method: as §1
Rattus norvegicus [17] = experiment: Brain Concentration of 5,6-di-OH-DPAT after 25 (umol/kg) sc administration without tropolone pretreatment in rat striatum; format: functional, organism-based; summary of the method: as §1
Rattus norvegicus [18] = species: Rattus norvegicus; experiment: Apparent kinetic constant(Km) for the aromatic hydroxylation on crude rat liver microsomes.; format: functional, organism-based
Summary of the method: (§2)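 Crude rat liver microsomes (0.5 mg protein/mL) were incubated with substrate at 37 °C for 3 min in 0.1 M Tris, pH 7.4, with 0.1 mM NADPH and MgCl₂. The reaction was stopped with perchloric acid. Catechol products in the supernatant were measured by HPLC with electrochemical detection. Apparent Km and Vmax came from Lineweaver-Burk plots of 3–4 substrate concentrations, each run in triplicate.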

[19] = Ratio of Km to that Vmax in crude rat liver microsomes was determined; conditions: Microsome
Rattus norvegicus [20] = experiment: Brain Concentration of 5,6-di-OH-DPAT after 25 (umol/kg) sc administration with tropolone pretreatment in rat striatum; format: functional, organism-based; summary of the method: as §1
Rattus norvegicus [21] = species: Rattus norvegicus; experiment: Apparent kinetic constant(Vmax) for the aromatic hydroxylation on crude rat liver microsomes at 1 mg of protein; format: functional; summary of the method: as §2
Rattus norvegicus [22] = experiment: Brain Concentration of 7,8-di-OH-DPAT after 15(umol/kg) sc administration without tropolone pretreatment in rat cortex; format: functional, organism-based; summary of the method: as §1
Rattus norvegicus [23] = experiment: Brain Concentration of 7,8-di-OH-DPAT after 15(umol/kg) sc administration without tropolone pretreatment in rat striatum; format: functional, organism-based; summary of the method: as §1
Rattus norvegicus [24] = experiment: Brain Concentration at 15(umol/kg, sc) with tropolone pretreatment in rat cerebellum; format: functional, organism-based; summary of the method: as §1
Rattus norvegicus [25] = experiment: Brain Concentration at 15(umol/kg, sc) with tropolone pretreatment in rat cortex; format: functional, organism-based; summary of the method: as §1
Rattus norvegicus [26] = experiment: Brain Concentration at 15(umol/kg, sc) with tropolone pretreatment in rat striatum; format: functional, organism-based; summary of the method: as §1
Rattus norvegicus [27] = experiment: Brain Concentration at 15(umol/kg, sc) without tropolone pretreatment in rat cerebellum; format: functional, organism-based; summary of the method: as §1
Rattus norvegicus [28] = experiment: Brain Concentration at 15(umol/kg, sc) without tropolone pretreatment in rat cortex; format: functional, organism-based; summary of the method: as §1
Rattus norvegicus [29] = experiment: Brain Concentration of 7,8-di-OH-DPAT after 15(umol/kg) sc administration with tropolone pretreatment in rat cerebellum; format: functional, organism-based; summary of the method: as §1
Rattus norvegicus [30] = experiment: Brain Concentration of 7,8-di-OH-DPAT after 15(umol/kg) sc administration with tropolone pretreatment in rat cortex; format: functional, organism-based; summary of the method: as §1
Rattus norvegicus [31] = experiment: Brain Concentration of 7,8-di-OH-DPAT after 15(umol/kg) sc administration with tropolone pretreatment in rat striatum; format: functional, organism-based; summary of the method: as §1
Rattus norvegicus [32] = experiment: Brain Concentration of 7,8-di-OH-DPAT after 15(umol/kg) sc administration without tropolone pretreatment in rat cerebellum; format: functional, organism-based; summary of the method: as §1
Rattus norvegicus [33] = species: Rattus norvegicus; experiment: Effect on 5-HTP accumulation in limbic system of rat.; format: functional
Rattus norvegicus [34] = species: Rattus norvegicus; experiment: Effect on 5-HTP accumulation in striatum of rat.; format: functional
Rattus norvegicus [35] = species: Rattus norvegicus; experiment: Effect on dopamine accumulation in limbic system of rat; Inactive; format: functional, organism-based
Rattus norvegicus [36] = species: Rattus norvegicus; experiment: Effect on dopamine accumulation in striatum of rat; Inactive; format: functional, organism-based
Rattus norvegicus [37] = species: Rattus norvegicus; experiment: Effect on 5-HTP accumulation in hemispheres of rat.; format: functional
Rattus norvegicus [38] = experiment: Brain Concentration at 15(umol/kg, sc) without tropolone pretreatment in rat striatum; format: functional, organism-based; summary of the method: as §1
Rattus norvegicus [39] = experiment: post-synaptic effect was assayed by the increase in locomotor activity (reserpine pretreatment), at 12.5 umol/kg; format: functional
Summary of the method: (§3)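 Male Sprague-Dawley rats pretreated sc in the neck with reserpine (5 mg/kg), then given the compound sc in the neck (n = 4). Placed singly in motility meters immediately after dosing; locomotor counts accumulated over 0–30 min. Student's t test.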

Rattus norvegicus [40] = species: Rattus norvegicus; experiment: Effect on dopamine accumulation in hemispheres of rat.; format: functional
Rattus norvegicus [41] = experiment: post-synaptic effect was assayed by the increase in locomotor activity (reserpine pretreatment), at 3.15 umol/kg; format: functional; summary of the method: as §3
Rattus norvegicus [42] = species: Rattus norvegicus; experiment: Apparent kinetic constant(Vmax) for the O-Methylation on crude rat liver microsomes at 1 mg of protein; format: functional
Rattus norvegicus [43] = species: Rattus norvegicus; experiment: Apparent kinetic constant(Km) for the O-Methylation on crude rat liver microsomes.; format: functional, organism-based
Rattus norvegicus [44] = experiment: post-synaptic effect was assayed by the increase in locomotor activity (reserpine pretreatment), at 0.25 umol/kg; format: functional; summary of the method: as §3

CCCN(CCC)[C@@H]1CCc2ccc(O)cc2C1
ED50 (Rattus norvegicus [1]): inactive | ED50 (Rattus norvegicus [2]): inactive | ED50 (Rattus norvegicus [3]): inactive | ED50 (Rattus norvegicus [4]): 0.18 µmol/kg | ED50 (Rattus norvegicus [5]): 0.17 µmol/kg | ED50 (Rattus norvegicus [6]): inactive

CCCN(CCC)C1CCc2c(O)cccc2C1 (configuration not stated) [5-OH-DPAT]
Concentration (Rattus norvegicus [7]): 11.9 nM/g | Concentration (Rattus norvegicus [8]): 9.4 nM/g | Concentration (Rattus norvegicus [9]): 12.7 nM/g | Concentration (Rattus norvegicus [10]): 0.3 nM/g | Concentration (Rattus norvegicus [11]): 8.5 nM/g | Concentration (Rattus norvegicus [12]): 12.1 nM/g | Concentration (Rattus norvegicus [13]): 10.8 nM/g | Concentration (Rattus norvegicus [14]): 0.37 nM/g | Concentration (Rattus norvegicus [15]): 0.08 nM/g | Concentration (Rattus norvegicus [16]): 0.08 nM/g | Concentration (Rattus norvegicus [17]): 0.2 nM/g | ED50 (Rattus norvegicus [1]): inactive | ED50 (Rattus norvegicus [2]): inactive | ED50 (Rattus norvegicus [3]): inactive | ED50 (Rattus norvegicus [4]): 0.011 µmol/kg | ED50 (Rattus norvegicus [5]): 0.009 µmol/kg | ED50 (Rattus norvegicus [6]): inactive | Km (Rattus norvegicus [18]): 60 µM | Ratio [19]: 19600 | Concentration (Rattus norvegicus [20]): 0.43 nM/g | Vmax (Rattus norvegicus [21]): 1180 pM/min

CCCN(CCC)C1CCc2cccc(O)c2C1 (configuration not stated) [8-OH-DPAT]
Concentration (Rattus norvegicus [22]): 0.64 nM/g | Concentration (Rattus norvegicus [23]): 0.65 nM/g | Concentration (Rattus norvegicus [24]): 9 nM/g | Concentration (Rattus norvegicus [25]): 13.2 nM/g | Concentration (Rattus norvegicus [26]): 12.3 nM/g | Concentration (Rattus norvegicus [27]): 8.1 nM/g | Concentration (Rattus norvegicus [28]): 10.7 nM/g | Concentration (Rattus norvegicus [29]): 0.54 nM/g | Concentration (Rattus norvegicus [30]): 0.7 nM/g | Concentration (Rattus norvegicus [31]): 0.58 nM/g | Concentration (Rattus norvegicus [32]): 0.5 nM/g | ED50 (Rattus norvegicus [33]): 0.048 µmol/kg | ED50 (Rattus norvegicus [34]): 0.045 µmol/kg | ED50 (Rattus norvegicus [3]): inactive | ED50 (Rattus norvegicus [35]): inactive | ED50 (Rattus norvegicus [36]): inactive | ED50 (Rattus norvegicus [37]): 0.068 µmol/kg | Concentration (Rattus norvegicus [38]): 10.3 nM/g

CCCN(CCC)C1CCc2ccc(O)c(OC)c2C1 (configuration not stated)
ED50 (Rattus norvegicus [33]): 1.49 µmol/kg | ED50 (Rattus norvegicus [34]): 2.06 µmol/kg | ED50 (Rattus norvegicus [3]): inactive | ED50 (Rattus norvegicus [4]): 0.314 µmol/kg | ED50 (Rattus norvegicus [5]): 0.35 µmol/kg | ED50 (Rattus norvegicus [37]): 1.62 µmol/kg | Motor activity (Rattus norvegicus [39]): <149

CCCN(CCC)C1CCc2ccc(O)c(O)c2C1 (configuration not stated)
ED50 (Rattus norvegicus [33]): 1.53 µmol/kg | ED50 (Rattus norvegicus [34]): 1.39 µmol/kg | ED50 (Rattus norvegicus [40]): 1.75 µmol/kg | ED50 (Rattus norvegicus [4]): 0.986 µmol/kg | ED50 (Rattus norvegicus [5]): 0.977 µmol/kg | ED50 (Rattus norvegicus [37]): 1.05 µmol/kg | Motor activity (Rattus norvegicus [41]): <31 | Vmax (Rattus norvegicus [42]): 280 pM/min | Ratio [19]: 117 | Km (Rattus norvegicus [43]): 2400 µM

CCCN(CCC)C1CCc2c(cccc2OC)C1 (configuration not stated)
ED50 (Rattus norvegicus [1]): inactive | ED50 (Rattus norvegicus [2]): inactive | ED50 (Rattus norvegicus [3]): inactive | ED50 (Rattus norvegicus [4]): 0.013 µmol/kg | ED50 (Rattus norvegicus [5]): 0.018 µmol/kg | ED50 (Rattus norvegicus [6]): inactive

CCCN(CCC)C1CCc2c(ccc(O)c2O)C1 (configuration not stated)
ED50 (Rattus norvegicus [1]): inactive | ED50 (Rattus norvegicus [2]): inactive | ED50 (Rattus norvegicus [3]): inactive | ED50 (Rattus norvegicus [4]): 0.007 µmol/kg | ED50 (Rattus norvegicus [5]): 0.007 µmol/kg | ED50 (Rattus norvegicus [6]): inactive | Motor activity (Rattus norvegicus [44]): <529 | Vmax (Rattus norvegicus [42]): 400 pM/min | Ratio [19]: 5000 | Km (Rattus norvegicus [43]): 80 µM

CCCN1CCC[C@@H](c2ccc(O)c(O)c2)C1
Vmax (Rattus norvegicus [42]): 37000 pM/min | Km (Rattus norvegicus [43]): 77 µM

CCCN(CCC)C1CCc2cccc(OC)c2C1 (configuration not stated)
ED50 (Rattus norvegicus [33]): 0.34 µmol/kg | ED50 (Rattus norvegicus [34]): 0.29 µmol/kg | ED50 (Rattus norvegicus [35]): inactive | ED50 (Rattus norvegicus [36]): inactive | ED50 (Rattus norvegicus [37]): 0.23 µmol/kg

CCCN(CCC)C1CCc2c(ccc(O)c2OC)C1 (configuration not stated)
ED50 (Rattus norvegicus [1]): inactive | ED50 (Rattus norvegicus [2]): inactive | ED50 (Rattus norvegicus [3]): inactive | ED50 (Rattus norvegicus [4]): 0.16 µmol/kg | ED50 (Rattus norvegicus [5]): 0.125 µmol/kg | ED50 (Rattus norvegicus [6]): inactive | Motor activity (Rattus norvegicus [39]): <204

Reference: ChEMBL document CHEMBL1124121, “Occurrence and pharmacological significance of metabolic ortho-hydroxylation of 5- and 8-hydroxy-2-(di-n-propylamino)tetralin” (1988)
